Common to all, as to format: functional
One experiment concerns Staphylococcus aureus. Nature of the experiment: Antibacterial activity against Staphylococcus aureus at 20 mg/mL by agar diffusion method. The essentials:
(§1)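 Agar diffusion assay with test solutions at 20 mg/mL in DMSO, run alongside tetracycline as reference. Read-out is the diameter of the inhibition zone in mm, reported as an average.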

Another experiment deals with Enterococcus faecalis. Description: Antibacterial activity against Streptococcus faecalis at 20 mg/mL by agar diffusion method. In outline: as §1
For a further experiment, the system named is Escherichia coli. Description: Antibacterial activity against Escherichia coli at 20 mg/mL by agar diffusion method. The essentials:
as §1

The test system of the next experiment is Pseudomonas aeruginosa. Nature of the experiment: Antibacterial activity against Pseudomonas aeruginosa at 20 mg/mL by agar diffusion method. In outline:
as §1

`COc1ccccc1Cc1cc(-c2ccc(Cl)cc2)n[nH]/c1=N/N=C/c1ccc(OCCOc2ccc(C=O)cc2OC)c(OC)c1`: the diameter of the inhibition zone (DIZ) in the experiment on Staphylococcus aureus was 12 mm; with Enterococcus faecalis, 12 mm; in the experiment with Escherichia coli, 13 mm; in the experiment with Pseudomonas aeruginosa, 13 mm.
Consider `COc1ccccc1Cc1cc(-c2ccccc2)n[nH]/c1=N/N=C/c1ccc(OCCOc2ccc(C=O)cc2)cc1`, for which the diameter of the inhibition zone (DIZ) with Staphylococcus aureus came out at 14 mm; in the experiment with Enterococcus faecalis it was 12 mm; with Escherichia coli, 12 mm; in the experiment on Pseudomonas aeruginosa, 13 mm.
`COc1ccc(-c2cc(Cc3ccccc3OC)/c(=N/N=C/c3ccc(OC(C)=O)c(OC)c3)[nH]n2)cc1`: the diameter of the inhibition zone (DIZ) was 14 mm in the experiment on Staphylococcus aureus, 13 mm with Enterococcus faecalis, 15 mm with Escherichia coli and 12 mm with Pseudomonas aeruginosa.
With `COc1ccc(-c2cc(Cc3ccccc3OC)/c(=N/N=C(\c3ccccc3)c3ccccc3C(=O)O)[nH]n2)cc1`, the diameter of the inhibition zone (DIZ) in the experiment with Staphylococcus aureus stood at 18 mm; with Enterococcus faecalis it was 17 mm; in the experiment on Escherichia coli, 16 mm; with Pseudomonas aeruginosa, 17 mm.
For `COc1ccc(-c2cc(Cc3ccccc3OC)/c(=N/N=C/c3ccc(O)c(OC)c3)[nH]n2)cc1`, the diameter of the inhibition zone (DIZ) in the experiment with Staphylococcus aureus came to 12 mm; in the experiment on Enterococcus faecalis, 12 mm; in the experiment with Escherichia coli, 12 mm; with Pseudomonas aeruginosa, 13 mm.
Regarding `COc1ccc(-c2cc(Cc3ccccc3OC)/c(=N/N=C/C(O)C(O)C(O)CO)[nH]n2)cc1` (configuration not stated), the diameter of the inhibition zone (DIZ) turned out to be 12 mm in the experiment on Staphylococcus aureus, 12 mm with Enterococcus faecalis, 12 mm in the experiment on Escherichia coli and 11 mm in the experiment with Pseudomonas aeruginosa.
Consider `COc1ccccc1Cc1cc(-c2ccccc2)n[nH]/c1=N\N=C(C)C`, for which the diameter of the inhibition zone (DIZ) in the experiment on Staphylococcus aureus was determined as 16 mm; in the experiment with Enterococcus faecalis, 16 mm; with Escherichia coli, 15 mm; with Pseudomonas aeruginosa, 15 mm.
In the case of `COc1ccccc1Cc1cc(-c2ccc(C)cc2)n[nH]/c1=N/N=C/C(OC(C)=O)C(OC(C)=O)C(COC(C)=O)OC(C)=O` (configuration not stated), the diameter of the inhibition zone (DIZ) in the experiment with Staphylococcus aureus came out at 13 mm; in the experiment with Enterococcus faecalis, 13 mm; with Escherichia coli, 13 mm; in the experiment on Pseudomonas aeruginosa, 12 mm.
For the compound `COc1ccccc1Cc1cc(-c2ccc(C)cc2)n[nH]\c1=N/N=C(C)/C(C)=N/N=c1/[nH]nc(-c2ccc(C)cc2)cc1Cc1ccccc1OC`, the diameter of the inhibition zone (DIZ) is 14 mm in the experiment with Staphylococcus aureus, 13 mm with Enterococcus faecalis, 13 mm in the experiment on Escherichia coli and 14 mm in the experiment on Pseudomonas aeruginosa.
As to `COc1ccc(-c2cc(Cc3ccccc3OC)/c(=N\N=C\C(OC(C)=O)C(OC(C)=O)C(OC(C)=O)C(COC(C)=O)OC(C)=O)[nH]n2)cc1` (configuration not stated), the diameter of the inhibition zone (DIZ) with Staphylococcus aureus was found to be 13 mm; in the experiment with Enterococcus faecalis it was 14 mm; with Escherichia coli, 14 mm; in the experiment with Pseudomonas aeruginosa it was 13 mm.
For `COc1ccccc1Cc1cc(-c2ccccc2)n[nH]/c1=N/N=C/c1cc(OC)c(OCCOc2c(OC)cc(C=O)cc2OC)c(OC)c1`, the diameter of the inhibition zone (DIZ) in the experiment with Staphylococcus aureus turned out to be 14 mm; in the experiment on Enterococcus faecalis, 13 mm; in the experiment with Escherichia coli it was 12 mm; in the experiment with Pseudomonas aeruginosa, 14 mm.
On to `COc1ccccc1Cc1cc(-c2ccccc2)n[nH]/c1=N\N=C(c1ccccc1)c1ccccc1`, for which the diameter of the inhibition zone (DIZ) is 13 mm with Staphylococcus aureus, 13 mm in the experiment on Enterococcus faecalis, 12 mm with Escherichia coli and 13 mm in the experiment on Pseudomonas aeruginosa.
Turning to `COc1ccc(-c2cc(Cc3ccccc3OC)/c(=N\N=C\c3ccc(OCCOc4ccc(C=O)cc4OC)c(OC)c3)[nH]n2)cc1`, the diameter of the inhibition zone (DIZ) with Staphylococcus aureus stood at 10 mm; in the experiment on Enterococcus faecalis, 10 mm; in the experiment on Escherichia coli it was 11 mm; with Pseudomonas aeruginosa it was 10 mm.
`COc1ccccc1Cc1cc(-c2ccccc2)n[nH]/c1=N\N=C(/C)c1ccccc1`: the diameter of the inhibition zone (DIZ) in the experiment on Staphylococcus aureus amounted to 13 mm; with Enterococcus faecalis, 13 mm; with Escherichia coli, 12 mm; with Pseudomonas aeruginosa, 12 mm.
In the case of `COc1ccccc1Cc1cc(-c2ccc(Cl)cc2)n[nH]/c1=N\N=C\C(O)C(O)C(O)CO` (configuration not stated), the diameter of the inhibition zone (DIZ) with Staphylococcus aureus is 16 mm; in the experiment with Enterococcus faecalis it was 17 mm; with Escherichia coli it was 16 mm; with Pseudomonas aeruginosa, 15 mm.
Regarding `COc1ccc(-c2cc(Cc3ccccc3OC)/c(=N/N=C(\C)C(C)=O)[nH]n2)cc1`, the diameter of the inhibition zone (DIZ) with Staphylococcus aureus, with Enterococcus faecalis, in the experiment on Escherichia coli and in the experiment with Pseudomonas aeruginosa was 13 mm each time.
For the compound `COc1ccc(-c2cc(Cc3ccccc3OC)/c(=N/N=C/C(O)C(O)C(O)C(O)CO)[nH]n2)cc1` (configuration not stated), the diameter of the inhibition zone (DIZ) in the experiment with Staphylococcus aureus is 16 mm; with Enterococcus faecalis it was 15 mm; with Escherichia coli, 15 mm; in the experiment on Pseudomonas aeruginosa, 14 mm.
As to `CN(C)[C@@H]1C(O)=C(C(N)=O)C(=O)[C@@]2(O)C(O)=C3C(=O)c4c(O)cccc4[C@@](C)(O)[C@H]3C[C@@H]12` [TETRACYCLINE], the diameter of the inhibition zone (DIZ) came to 20 mm with Staphylococcus aureus, 26 mm with Enterococcus faecalis, 22 mm with Escherichia coli and 24 mm in the experiment with Pseudomonas aeruginosa.

The values are drawn from ChEMBL document CHEMBL1158355, “Novel pyridazine derivatives: Synthesis and antimicrobial activity evaluation” (2009).
